Series [1] is described as follows: Toxicity in standard diet fed SCID mouse xenografted with human IGROV1 cells assessed as body weight loss at 96 and 150 mg/kg, iv administered qd for 4 times post 2 days of tumor implantation measured during compound treatment. The class given is organism-based. Particulars: in vivo, 48 h. On the technique in general: Xenograft models place foreign cells or tissue in a host animal.

Series [2] has as its target T1, Proton-coupled folate transporter (Homo sapiens, UniProt Q96NT5).
T1 sequence (Q96NT5 whole entry): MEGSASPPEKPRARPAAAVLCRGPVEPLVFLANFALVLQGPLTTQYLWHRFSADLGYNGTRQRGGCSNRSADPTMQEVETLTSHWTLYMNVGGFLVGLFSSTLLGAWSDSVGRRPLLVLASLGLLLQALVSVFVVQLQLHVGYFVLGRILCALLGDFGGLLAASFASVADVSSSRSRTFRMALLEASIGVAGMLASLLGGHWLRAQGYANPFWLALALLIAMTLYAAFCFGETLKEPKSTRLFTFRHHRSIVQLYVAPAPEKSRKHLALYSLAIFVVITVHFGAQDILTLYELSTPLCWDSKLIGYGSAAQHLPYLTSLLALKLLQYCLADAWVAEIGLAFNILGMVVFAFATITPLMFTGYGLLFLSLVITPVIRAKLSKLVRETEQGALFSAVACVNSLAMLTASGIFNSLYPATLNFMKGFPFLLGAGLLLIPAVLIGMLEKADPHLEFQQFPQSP
In words: Inhibition of [3H]MTX uptake at human PCFT expressed in Chinese hamster R2/PCFT4 cells at pH 5.5 measured after 5 mins by Dixon plot analysis. The class given is cell-based.

Series [3] deals with IGROV-1. The series is described as follows: Antiproliferative activity against human IGROV1 cells expressing human FR-alpha/PCFT assessed as reduction in cell viability measured after 96 hrs by Cell-Titer Blue fluorescence analysis. Type of series: functional, cell-based. The following applies: IGROV-1, 96 h.
A short description of series [4]: Toxicity in folate-deficient diet fed SCID mouse xenografted with human IGROV1 cells assessed as body weight loss at 96 and 150 mg/kg, iv administered […] post 2 days of tumor implantation measured during compound treatment. Type of series: organism-based. Particulars: in vivo, 48 h. The method in brief: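 Female NCR SCID mice (11 weeks old, ~20 g) are fed a folate-deficient diet from 14 days before implant. IGROV1 fragments (30–60 mg) are trocar-implanted subcutaneously in both flanks, and mice are randomised at 5/group. Tail-vein dosing starts on day 2: 28 mg/kg/inj Q3dx5, or 96 or 150 mg/kg/inj Q3dx4. Vehicle is 5% ethanol, 1% Tween-80, 0.5% NaHCO3 in water at pH 6.5. Caliper tumor mass is (a×b²)/2, T/C is taken when controls reach 700–1200 mg, and weights are recorded daily.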

For series [5], the target named is Folate receptor beta (Homo sapiens) (UniProt P14207). In words: Displacement of [3H]folic acid from human FR-beta receptor expressed in Chinese hamster D4 cells measured after 15 mins relative to folic acid. Type of series: cell-based.
Series [6] relates to IGROV-1. In words: Antitumor activity against human IGROV1 cells xenografted into standard diet fed SCID mouse assessed as tumor growth at 28 mg/kg, iv administered […] post 2 days of tumor implantation measured on day 20 relative to control. The class given is functional. The method in brief:
(§1)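 Female NCR SCID mice, 11 weeks, ~20 g, on folate-deficient or standard diet from 14 days pre-implant; bilateral s.c. IGROV1 fragments (30–60 mg); 5 mice/group; tail-vein dosing from day 2 (Q3d schedules) in 5% ethanol, 1% Tween-80, 0.5% NaHCO3, water, pH 6.5; caliper mass (a×b²)/2; T/C and T−C delay.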

Series [7] relates to KB. The series is described as follows: Antiproliferative activity against human KB cells expressing human RFC/FR-alpha/PCFT assessed as reduction in cell viability measured after 96 hrs in presence of folic acid by Cell-Titer Blue fluorescence analysis. The class given is functional, cell-based.
Series [8] addresses T2, Proton-coupled folate transporter (Homo sapiens) (UniProt Q96NT5).
T2 sequence (whole entry): T1 sequence (Q96NT5 whole entry)
In words: Inhibition of [3H]MTX uptake at human PCFT expressed in Chinese hamster R2/PCFT4 cells at 10 uM and pH 5.5 measured after 5 mins. The class given is cell-based.

Series [9] concerns the target T3, Trifunctional purine biosynthetic protein adenosine-3 (Homo sapiens, UniProt P22102).
T3 sequence (P22102 whole entry): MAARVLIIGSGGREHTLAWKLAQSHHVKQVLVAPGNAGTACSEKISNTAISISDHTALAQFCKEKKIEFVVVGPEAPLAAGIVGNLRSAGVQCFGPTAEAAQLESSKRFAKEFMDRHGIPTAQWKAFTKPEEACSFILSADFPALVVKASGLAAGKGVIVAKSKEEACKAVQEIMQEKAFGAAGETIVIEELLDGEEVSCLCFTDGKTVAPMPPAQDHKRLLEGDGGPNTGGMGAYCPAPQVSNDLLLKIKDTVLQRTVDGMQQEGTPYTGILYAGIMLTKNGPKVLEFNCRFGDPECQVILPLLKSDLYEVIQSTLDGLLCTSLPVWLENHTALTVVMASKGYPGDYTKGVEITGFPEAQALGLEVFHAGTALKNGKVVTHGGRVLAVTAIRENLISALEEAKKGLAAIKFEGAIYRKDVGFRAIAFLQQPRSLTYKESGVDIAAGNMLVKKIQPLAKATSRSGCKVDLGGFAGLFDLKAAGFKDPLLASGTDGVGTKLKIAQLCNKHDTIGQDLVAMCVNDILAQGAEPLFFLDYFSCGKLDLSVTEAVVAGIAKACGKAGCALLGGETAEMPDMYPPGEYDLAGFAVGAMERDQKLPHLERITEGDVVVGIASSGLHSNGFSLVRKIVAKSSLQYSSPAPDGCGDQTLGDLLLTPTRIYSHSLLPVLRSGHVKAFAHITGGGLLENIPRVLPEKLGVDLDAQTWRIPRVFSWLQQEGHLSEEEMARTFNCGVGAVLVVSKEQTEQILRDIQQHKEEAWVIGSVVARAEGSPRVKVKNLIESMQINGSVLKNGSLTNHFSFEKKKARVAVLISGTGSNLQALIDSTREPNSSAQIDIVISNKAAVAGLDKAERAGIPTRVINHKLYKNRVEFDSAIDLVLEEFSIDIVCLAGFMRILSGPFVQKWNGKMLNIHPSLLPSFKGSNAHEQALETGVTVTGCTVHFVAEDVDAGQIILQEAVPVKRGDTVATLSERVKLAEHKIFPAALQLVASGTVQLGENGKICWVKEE
In words: Inhibition of GARFTase in human KB cells expressing RFC/FR-alpha/PCFT assessed as decrease in incorporation of [14C(U)]-glycine into [14C]formyl GAR incubated for 1 hr followed by addition of [14C(U)]-glycine measured after 16 hrs in presence of azaserine. The class given is cell-based.

Series [10] deals with Folate receptor alpha (Homo sapiens) (UniProt P15328). The series is described as follows: Displacement of [3H]folic acid from human FR-alpha receptor expressed in Chinese hamster RT16 cells measured after 15 mins relative to folic acid. Type of series: cell-based. The arrangement: concentration or dose not given beside the values. On the technique in general: Displacement assays read how much labelled ligand stays bound in the presence of the test substance.

Series [11] relates to IGROV-1. The series is described as follows: Antitumor activity against human IGROV1 cells xenografted into standard diet fed SCID mouse assessed as tumor growth at 150 mg/kg, iv administered […] post 2 days of tumor implantation measured on day 20 relative to control. The class given is functional. The method in brief: as §1
Series [12] deals with T3, Trifunctional purine biosynthetic protein adenosine-3. In words: Inhibition of recombinant N-terminal 6His-tagged human GARFTase assessed as formation of 5,8-dideazafolate from 10-formyl-5,8-dideazafolic acid measured at every 15 seconds over 20 min by spectrophotometric analysis.

Sequence of Folate receptor beta (Homo sapiens) (P14207 17-230 limits assumed): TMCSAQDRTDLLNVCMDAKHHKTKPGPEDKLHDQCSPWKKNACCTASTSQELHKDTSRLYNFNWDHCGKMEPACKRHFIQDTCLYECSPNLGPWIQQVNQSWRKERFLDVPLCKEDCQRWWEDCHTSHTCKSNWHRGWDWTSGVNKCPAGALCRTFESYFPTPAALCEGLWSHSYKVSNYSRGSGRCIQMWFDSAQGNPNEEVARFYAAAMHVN
Sequence of Folate receptor alpha (Homo sapiens) (P15328 25-234 limits assumed): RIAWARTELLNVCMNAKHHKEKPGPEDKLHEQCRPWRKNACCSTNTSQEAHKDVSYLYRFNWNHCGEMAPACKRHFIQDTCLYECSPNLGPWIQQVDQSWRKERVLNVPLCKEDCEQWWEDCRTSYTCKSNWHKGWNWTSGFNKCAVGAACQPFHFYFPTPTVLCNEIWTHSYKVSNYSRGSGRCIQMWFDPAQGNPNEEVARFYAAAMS

Broadly, the Ki is a measure of affinity in units of concentration, obtained from inhibition or displacement. In general, IC50 refers to the concentration at which inhibition is half-maximal. A word on the inhibition: it is the change of the read-out against control, counted positive when it falls. Broadly, the T/C is the result in the treated group divided by that in the control group, in per cent. Regarding `Nc1nc2[nH]c(CCNc3ccc(C(=O)N[C@@H](CCC(=O)O)C(=O)O)cc3)cc2c(=O)[nH]1`, the Activity result was “Non-Toxic” in [1] and 17 to 17.3% in series [4]. Also, the Ki in series [2] stood at 0.85 µM; in series [12], 0.059 µM. Besides, the concentration for half-maximal inhibition (IC50) in series [3] worked out at 0.0027 µM; in series [7], 0.666 µM; in series [9] it was 0.00264 µM. The inhibition in [5] is 60 to 110%; in [8] it was 80 to 90%; in series [10] it was 60 to 110%. The values for the T/C in [6] and in [11] were 68% and 94%, respectively.

(Values after ChEMBL document CHEMBL4431326, “Tumor Targeting with Novel 6-Substituted Pyrrolo [2,3-d] Pyrimidine Antifolates with Heteroatom Bridge Substitutions via Cellular Uptake by Folate Receptor α and the Proton-Coupled Folate Transporter and Inhibition of de Novo Purine Nucleotide Biosynthesis” (J Med Chem, 2016).)
